Data published in ChEMBL document CHEMBL2177092, “Phosphoramidate ProTides of the anticancer agent FUDR successfully deliver the preformed bioactive monophosphate in cells and confer advantage over the parent nucleoside” (J Med Chem, 2011).

System: not listed separately
Test: Ratio of 5-FU IC50 to compound IC50 for mouse L1210/0 cells after 48 hrs by cell counting
Assay type: functional
Details: not given; call rule not given here
With CCCCCOC(=O)[C@H](C)NP(=O)(OC[C@H]1O[C@@H](n2cc(F)c(=O)[nH]c2=O)C[C@@H]1O)Oc1cccc2ccccc12 (mixture of isomers) the “Ratio IC50” value was 100. For C[C@H](NP(=O)(OC[C@H]1O[C@@H](n2cc(F)c(=O)[nH]c2=O)C[C@@H]1O)Oc1cccc2ccccc12)C(=O)OCc1ccccc1 (mixture of isomers) [FOSIFLOXURIDINE NAFALBENAMIDE], the “Ratio IC50” value was 30.

System: CCRF-CEM
Test: Ratio of IC50 for human CEM cells expressing human ENT1 transporter in presence of dipyridamole to IC50 for human CEM cells expressing human ENT1 transporter
Assay type: functional
Details: not given
In short: (§1)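 Human T-lymphocyte CEM cells with (CEM/hEnt-1) or lacking (CEM/hEnt-0) the hENT1 transporter were seeded at 60 000 cells/well with graded compound concentrations. Transporter-inhibition runs added dipyridamole (10 μM) or NBMPR (10 μM) to CEM/hEnt-1 cells. […] Ratios are formed against untreated CEM/hEnt-1 IC50. Mean of 2–4 experiments.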
For C[C@H](NP(=O)(OC[C@H]1O[C@@H](n2cc(F)c(=O)[nH]c2=O)C[C@@H]1O)Oc1cccc2ccccc12)C(=O)OCc1ccccc1 (mixture of isomers) [FOSIFLOXURIDINE NAFALBENAMIDE], the “Ratio IC50” value was 2.

System: not listed separately
Test: Cytostatic activity against mouse L1210/0 cells after 48 hrs by cell counting
Assay type: functional, cell-based
Details: L1210/0, 48 h
In short: (§2)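 Suspension leukemia cells in DMEM with 10% FBS, 10 mM Hepes and 1 mM sodium pyruvate at 37 °C under 5% CO2. Seeded at 60 000 cells/well with graded compound levels. Grown 48 h (L1210) or 72 h (CEM), then counted by Coulter counter. Mean ± SD of two to four independent experiments.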
CCCCCOC(=O)[C@H](C)NP(=O)(OC[C@H]1O[C@@H](n2cc(F)c(=O)[nH]c2=O)C[C@@H]1O)Oc1cccc2ccccc12 (mixture of isomers) gave an IC50 of 2.1 nM. Work on C[C@H](NP(=O)(OC[C@H]1O[C@@H](n2cc(F)c(=O)[nH]c2=O)C[C@@H]1O)Oc1cccc2ccccc12)C(=O)OCc1ccccc1 (mixture of isomers) [FOSIFLOXURIDINE NAFALBENAMIDE] yielded an IC50 of 11 nM.

System: HeLa
Test: Cytostatic activity against thymidine-kinase deficient human HeLa cells […]
Assay type: functional, cell-based
Details: not given
For CCCCCOC(=O)[C@H](C)NP(=O)(OC[C@H]1O[C@@H](n2cc(F)c(=O)[nH]c2=O)C[C@@H]1O)Oc1cccc2ccccc12 (mixture of isomers), the IC50 was 440 nM. Work on C[C@H](NP(=O)(OC[C@H]1O[C@@H](n2cc(F)c(=O)[nH]c2=O)C[C@@H]1O)Oc1cccc2ccccc12)C(=O)OCc1ccccc1 (mixture of isomers) [FOSIFLOXURIDINE NAFALBENAMIDE] yielded an IC50 of 2500 nM.

System: L1210
Test: Cytostatic activity against thymidine-kinase deficient mouse L1210 cells after 48 hrs by cell counting
Assay type: functional, cell-based
Details: L1210, 48 h
In short: as §2
With CCCCCOC(=O)[C@H](C)NP(=O)(OC[C@H]1O[C@@H](n2cc(F)c(=O)[nH]c2=O)C[C@@H]1O)Oc1cccc2ccccc12 (mixture of isomers) the IC50 was 130 nM. Compound C[C@H](NP(=O)(OC[C@H]1O[C@@H](n2cc(F)c(=O)[nH]c2=O)C[C@@H]1O)Oc1cccc2ccccc12)C(=O)OCc1ccccc1 (mixture of isomers) [FOSIFLOXURIDINE NAFALBENAMIDE] has an IC50 of 45 nM.

System: L1210
Test: Ratio of IC50 for thymidine-kinase deficient mouse L1210 cells to IC50 for mouse L1210/0 cells after 48 hrs by cell counting
Assay type: functional
Details: not given
In short: (§3)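 Murine L1210/0 cells were compared with L1210/TK cells, selected for resistance to 5-bromo-2'-dUrd, and with L1210.Hyor cells, chronically infected with Mycoplasma hyorhinis. Cells were grown in DMEM with 10% FBS, 10 mM Hepes and 1 mM pyruvate at 37 °C and 5% CO2, then seeded at 60 000 cells/well with compound. They were Coulter-counted after 48 h. […] Mean of 2–4 experiments.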
With CCCCCOC(=O)[C@H](C)NP(=O)(OC[C@H]1O[C@@H](n2cc(F)c(=O)[nH]c2=O)C[C@@H]1O)Oc1cccc2ccccc12 (mixture of isomers) the “Ratio IC50” value was 40. In the case of C[C@H](NP(=O)(OC[C@H]1O[C@@H](n2cc(F)c(=O)[nH]c2=O)C[C@@H]1O)Oc1cccc2ccccc12)C(=O)OCc1ccccc1 (mixture of isomers) [FOSIFLOXURIDINE NAFALBENAMIDE], the “Ratio IC50” value is reported as 5.

System: CCRF-CEM
Test: Ratio of IC50 for human CEM cells expressing human ENT1 transporter in presence of NBMPR to IC50 for human CEM cells expressing human ENT1 transporter
Assay type: functional
Details: not given
In short: as §1
In the case of C[C@H](NP(=O)(OC[C@H]1O[C@@H](n2cc(F)c(=O)[nH]c2=O)C[C@@H]1O)Oc1cccc2ccccc12)C(=O)OCc1ccccc1 (mixture of isomers) [FOSIFLOXURIDINE NAFALBENAMIDE], the “Ratio IC50” value is reported as 2.

System: L1210
Test: Ratio of IC50 for Mycoplasma hyorhinis-infected mouse L1210 cells to IC50 for mouse L1210/0 cells after 48 hrs by cell counting
Assay type: functional
Details: not given
In short: as §3
In the case of CCCCCOC(=O)[C@H](C)NP(=O)(OC[C@H]1O[C@@H](n2cc(F)c(=O)[nH]c2=O)C[C@@H]1O)Oc1cccc2ccccc12 (mixture of isomers), the “Ratio IC50” value is reported as 2.9. With C[C@H](NP(=O)(OC[C@H]1O[C@@H](n2cc(F)c(=O)[nH]c2=O)C[C@@H]1O)Oc1cccc2ccccc12)C(=O)OCc1ccccc1 (mixture of isomers) [FOSIFLOXURIDINE NAFALBENAMIDE] the “Ratio IC50” value was 2.27.

System: not listed separately
Test: Drug metabolism in Trizma buffer at pH 7.6 assessed as metabolite 5-Fluoro-2'-deoxyuridine-5'-O-[1-naphthyl(L-alaninyl)]phosphate formation at 3 mg measured every 7 mins over 14 hrs by [31P]NMR spectroscopy in presence of carboxypeptidase Y
Assay type: physicochemical
Details: pH 7.6, 14 h
In short: (§4)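 Compound (3.0 mg) in acetone-d6 with Trizma buffer pH 7.6. A control 31P NMR spectrum (202 MHz) was taken at 25 °C, then defrosted carboxypeptidase Y (0.1 mg in Trizma) added. Spectra recorded every 7 min over 14 h at 25 °C to follow conversion to metabolites. Half-life was estimated from these spectra.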
With CCCCCOC(=O)[C@H](C)NP(=O)(OC[C@H]1O[C@@H](n2cc(F)c(=O)[nH]c2=O)C[C@@H]1O)Oc1cccc2ccccc12 (mixture of isomers) the Drug metabolism was “Active”.

System: not listed separately
Test: Half life in Trizma buffer at pH 7.6 at 3 mg by [31P]NMR spectroscopy in presence of carboxypeptidase Y
Assay type: physicochemical
Details: yeast (Saccharomyces cerevisiae)
In short: as §4
Work on CCCCCOC(=O)[C@H](C)NP(=O)(OC[C@H]1O[C@@H](n2cc(F)c(=O)[nH]c2=O)C[C@@H]1O)Oc1cccc2ccccc12 (mixture of isomers) yielded a half-life of less than 5 min.

System: CCRF-CEM
Test: Cytostatic activity against ENT1 transporter-deficient human CEM cells after 72 hrs by cell counting
Assay type: functional, cell-based
Details: not given
In short: (§5)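 Suspension leukemia cells in DMEM with 10% FBS, 10 mM Hepes and 1 mM sodium pyruvate at 37 °C under 5% CO2. Seeded at 60 000 cells/well with graded compound levels. Grown 48 h (L1210) or 72 h (CEM), then counted by Coulter counter. […] Mean ± SD of two to four independent experiments.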
Work on C[C@H](NP(=O)(OC[C@H]1O[C@@H](n2cc(F)c(=O)[nH]c2=O)C[C@@H]1O)Oc1cccc2ccccc12)C(=O)OCc1ccccc1 (mixture of isomers) [FOSIFLOXURIDINE NAFALBENAMIDE] yielded an IC50 of 600 nM.

System: CCRF-CEM
Test: Cytostatic activity against human CEM cells expressing human ENT1 transporter after 72 hrs by cell counting
Assay type: functional, cell-based
Details: not given
In short: as §5
C[C@H](NP(=O)(OC[C@H]1O[C@@H](n2cc(F)c(=O)[nH]c2=O)C[C@@H]1O)Oc1cccc2ccccc12)C(=O)OCc1ccccc1 (mixture of isomers) [FOSIFLOXURIDINE NAFALBENAMIDE] gave an IC50 of 50 nM.

System: CCRF-CEM
Test: Cytostatic activity against human CEM cells expressing human ENT1 transporter after 72 hrs by cell counting in presence of NBMPR
Assay type: functional, cell-based
Details: not given
In short: (§6)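 CEM/hEnt-1 cells with 10 μM dipyridamole or 10 μM NBMPR added alongside graded compound levels, in DMEM with 10% FBS, 10 mM Hepes and 1 mM sodium pyruvate at 37 °C under 5% CO2. Seeded at 60 000 cells/well, counted by Coulter counter after 3 days.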
C[C@H](NP(=O)(OC[C@H]1O[C@@H](n2cc(F)c(=O)[nH]c2=O)C[C@@H]1O)Oc1cccc2ccccc12)C(=O)OCc1ccccc1 (mixture of isomers) [FOSIFLOXURIDINE NAFALBENAMIDE] gave an IC50 of 260 nM.

System: CCRF-CEM
Test: Cytostatic activity against thymidine-kinase deficient human CEM cells after 72 hrs by cell counting
Assay type: functional, cell-based
Details: not given
In short: as §2
In the case of CCCCCOC(=O)[C@H](C)NP(=O)(OC[C@H]1O[C@@H](n2cc(F)c(=O)[nH]c2=O)C[C@@H]1O)Oc1cccc2ccccc12 (mixture of isomers), the IC50 is reported as 280 nM. With C[C@H](NP(=O)(OC[C@H]1O[C@@H](n2cc(F)c(=O)[nH]c2=O)C[C@@H]1O)Oc1cccc2ccccc12)C(=O)OCc1ccccc1 (mixture of isomers) [FOSIFLOXURIDINE NAFALBENAMIDE] the IC50 was 310 nM.

System: HeLa
Test: Cytostatic activity against human HeLa cells […] by cell counting
Assay type: functional, cell-based
Details: not given
For CCCCCOC(=O)[C@H](C)NP(=O)(OC[C@H]1O[C@@H](n2cc(F)c(=O)[nH]c2=O)C[C@@H]1O)Oc1cccc2ccccc12 (mixture of isomers), the IC50 was 29 nM. C[C@H](NP(=O)(OC[C@H]1O[C@@H](n2cc(F)c(=O)[nH]c2=O)C[C@@H]1O)Oc1cccc2ccccc12)C(=O)OCc1ccccc1 (mixture of isomers) [FOSIFLOXURIDINE NAFALBENAMIDE] gave an IC50 of 65 nM.

System: L1210
Test: Cytostatic activity against Mycoplasma hyorhinis-infected mouse L1210 cells after 48 hrs by cell counting
Assay type: functional, cell-based
Details: L1210, 48 h
In short: as §2
With CCCCCOC(=O)[C@H](C)NP(=O)(OC[C@H]1O[C@@H](n2cc(F)c(=O)[nH]c2=O)C[C@@H]1O)Oc1cccc2ccccc12 (mixture of isomers) the IC50 was 6 nM. In the case of C[C@H](NP(=O)(OC[C@H]1O[C@@H](n2cc(F)c(=O)[nH]c2=O)C[C@@H]1O)Oc1cccc2ccccc12)C(=O)OCc1ccccc1 (mixture of isomers) [FOSIFLOXURIDINE NAFALBENAMIDE], the IC50 is reported as 25 nM.

System: CCRF-CEM
Test: Ratio of IC50 for ENT1 transporter-deficient human CEM cells to IC50 for human CEM cells expressing human ENT1 transporter after 72 hrs by cell counting
Assay type: functional
Details: not given
In short: as §1
For C[C@H](NP(=O)(OC[C@H]1O[C@@H](n2cc(F)c(=O)[nH]c2=O)C[C@@H]1O)Oc1cccc2ccccc12)C(=O)OCc1ccccc1 (mixture of isomers) [FOSIFLOXURIDINE NAFALBENAMIDE], the “Ratio IC50” value was 7.

System: not listed separately
Test: Drug metabolism in Trizma buffer at pH 7.6 assessed as metabolite 5-Fluoro-2'deoxyuridine 5'-O-[(L-Alaninyl)]phosphate formation at 3 mg measured after 45 mins by [31P]NMR spectroscopy in presence of carboxypeptidase Y
Assay type: physicochemical
Details: pH 7.6, 0.75 h
In short: as §4
For CCCCCOC(=O)[C@H](C)NP(=O)(OC[C@H]1O[C@@H](n2cc(F)c(=O)[nH]c2=O)C[C@@H]1O)Oc1cccc2ccccc12 (mixture of isomers), the Drug metabolism was “Active”.

System: CCRF-CEM
Test: Cytostatic activity against human CEM cells expressing human ENT1 transporter after 72 hrs by cell counting in presence of dipyridamole
Assay type: functional, cell-based
Details: not given
In short: as §6
C[C@H](NP(=O)(OC[C@H]1O[C@@H](n2cc(F)c(=O)[nH]c2=O)C[C@@H]1O)Oc1cccc2ccccc12)C(=O)OCc1ccccc1 (mixture of isomers) [FOSIFLOXURIDINE NAFALBENAMIDE] showed an IC50 of 130 nM.

System: CCRF-CEM
Test: Cytostatic activity against human CEM/0 cells after 72 hrs by cell counting
Assay type: functional, cell-based
Details: not given
In short: as §5
With CCCCCOC(=O)[C@H](C)NP(=O)(OC[C@H]1O[C@@H](n2cc(F)c(=O)[nH]c2=O)C[C@@H]1O)Oc1cccc2ccccc12 (mixture of isomers) the IC50 was 15 nM. In the case of C[C@H](NP(=O)(OC[C@H]1O[C@@H](n2cc(F)c(=O)[nH]c2=O)C[C@@H]1O)Oc1cccc2ccccc12)C(=O)OCc1ccccc1 (mixture of isomers) [FOSIFLOXURIDINE NAFALBENAMIDE], the IC50 is reported as 68 nM.
